In assay [1] the target is Histone deacetylase 1 (Homo sapiens) (UniProt Q13547). Nature of the assay: Inhibition of C-terminal 6His/FLAG tagged human recombinant HDAC1 (1 to 482 residues) […] expressed in Sf9 insect cells using Z-Lys(Ac)-AMC as fluorogenic substrate at 10 uM preincubated for 60 mins followed by substrate addition and measured after 90 mins by microplate reader analysis relative to control. Particulars: time 150.0 min. The method, boiled down:
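Human recombinant enzyme was preincubated with 3-fold inhibitor dilutions for 60 min at 25 °C in Tris-HCl pH 8.0 buffer with BSA. ZMAL (75 μM solution) was then added, and the mix was incubated 90 min at 37 °C (max 1% DMSO). Trypsin was added for 30 min at 37 °C, and fluorescence was read at ex 355/em 460. Tested at least twice in duplicate.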

Assay [2] has as its system T1, Histone deacetylase 6 (Danio rerio), F8W4B7 [H573A].
T1 sequence (whole entry): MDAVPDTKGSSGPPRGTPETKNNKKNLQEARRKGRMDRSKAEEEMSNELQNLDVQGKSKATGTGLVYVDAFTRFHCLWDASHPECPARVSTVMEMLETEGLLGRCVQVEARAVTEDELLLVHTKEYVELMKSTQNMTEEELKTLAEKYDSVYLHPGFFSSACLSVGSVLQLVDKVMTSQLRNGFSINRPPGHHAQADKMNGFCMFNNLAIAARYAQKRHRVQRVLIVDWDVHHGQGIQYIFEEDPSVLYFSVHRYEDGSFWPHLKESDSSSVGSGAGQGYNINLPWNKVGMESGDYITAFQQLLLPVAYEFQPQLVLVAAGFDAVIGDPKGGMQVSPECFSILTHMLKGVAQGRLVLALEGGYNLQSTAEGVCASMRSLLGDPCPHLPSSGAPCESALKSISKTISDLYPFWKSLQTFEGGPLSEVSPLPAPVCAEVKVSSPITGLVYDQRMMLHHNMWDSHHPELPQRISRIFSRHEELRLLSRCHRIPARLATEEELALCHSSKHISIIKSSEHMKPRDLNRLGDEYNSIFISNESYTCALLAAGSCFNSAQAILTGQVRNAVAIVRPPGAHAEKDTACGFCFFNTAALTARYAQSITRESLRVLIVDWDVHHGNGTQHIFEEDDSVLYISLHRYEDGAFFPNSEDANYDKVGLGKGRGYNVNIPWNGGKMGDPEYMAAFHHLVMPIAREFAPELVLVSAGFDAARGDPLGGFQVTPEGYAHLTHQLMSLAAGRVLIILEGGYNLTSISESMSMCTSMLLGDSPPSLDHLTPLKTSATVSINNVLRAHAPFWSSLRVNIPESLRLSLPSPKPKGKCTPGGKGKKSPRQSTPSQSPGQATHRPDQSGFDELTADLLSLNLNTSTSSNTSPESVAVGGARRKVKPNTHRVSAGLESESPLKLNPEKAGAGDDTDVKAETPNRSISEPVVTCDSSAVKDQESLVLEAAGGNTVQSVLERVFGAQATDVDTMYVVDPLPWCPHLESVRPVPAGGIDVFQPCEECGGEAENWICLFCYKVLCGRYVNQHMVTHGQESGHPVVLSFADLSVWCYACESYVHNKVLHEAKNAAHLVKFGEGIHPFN
In words: Irreversible inhibition of Danio rerio HDAC6 H573A mutant catalytic domain 2 assessed as enzyme catalysed ring opening by measuring reduction in 2-(Benzylamino)pyrimidine-5-carbohydrazide formation at 100 uM incubated overnight by LC-MS analysis. The method, boiled down:
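Zebrafish HDAC6 CD2 mutants were made by site-directed mutagenesis and expressed in BL21(DE3). Enzyme at 50 μM was incubated overnight with 100 μM inhibitor in 50 mM HEPES pH 7.5, 100 mM KCl, 1 mM TCEP, 5% glycerol; an enzyme-free control was included. Protein was methanol-precipitated and filtered, and products were analysed by C18 UPLC-MS with a 2-min gradient.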

In assay [3] the target is T2, Protein deacetylase HDAC6 (Homo sapiens, UniProt Q9UBN7).
T2 sequence (Q9UBN7 whole entry): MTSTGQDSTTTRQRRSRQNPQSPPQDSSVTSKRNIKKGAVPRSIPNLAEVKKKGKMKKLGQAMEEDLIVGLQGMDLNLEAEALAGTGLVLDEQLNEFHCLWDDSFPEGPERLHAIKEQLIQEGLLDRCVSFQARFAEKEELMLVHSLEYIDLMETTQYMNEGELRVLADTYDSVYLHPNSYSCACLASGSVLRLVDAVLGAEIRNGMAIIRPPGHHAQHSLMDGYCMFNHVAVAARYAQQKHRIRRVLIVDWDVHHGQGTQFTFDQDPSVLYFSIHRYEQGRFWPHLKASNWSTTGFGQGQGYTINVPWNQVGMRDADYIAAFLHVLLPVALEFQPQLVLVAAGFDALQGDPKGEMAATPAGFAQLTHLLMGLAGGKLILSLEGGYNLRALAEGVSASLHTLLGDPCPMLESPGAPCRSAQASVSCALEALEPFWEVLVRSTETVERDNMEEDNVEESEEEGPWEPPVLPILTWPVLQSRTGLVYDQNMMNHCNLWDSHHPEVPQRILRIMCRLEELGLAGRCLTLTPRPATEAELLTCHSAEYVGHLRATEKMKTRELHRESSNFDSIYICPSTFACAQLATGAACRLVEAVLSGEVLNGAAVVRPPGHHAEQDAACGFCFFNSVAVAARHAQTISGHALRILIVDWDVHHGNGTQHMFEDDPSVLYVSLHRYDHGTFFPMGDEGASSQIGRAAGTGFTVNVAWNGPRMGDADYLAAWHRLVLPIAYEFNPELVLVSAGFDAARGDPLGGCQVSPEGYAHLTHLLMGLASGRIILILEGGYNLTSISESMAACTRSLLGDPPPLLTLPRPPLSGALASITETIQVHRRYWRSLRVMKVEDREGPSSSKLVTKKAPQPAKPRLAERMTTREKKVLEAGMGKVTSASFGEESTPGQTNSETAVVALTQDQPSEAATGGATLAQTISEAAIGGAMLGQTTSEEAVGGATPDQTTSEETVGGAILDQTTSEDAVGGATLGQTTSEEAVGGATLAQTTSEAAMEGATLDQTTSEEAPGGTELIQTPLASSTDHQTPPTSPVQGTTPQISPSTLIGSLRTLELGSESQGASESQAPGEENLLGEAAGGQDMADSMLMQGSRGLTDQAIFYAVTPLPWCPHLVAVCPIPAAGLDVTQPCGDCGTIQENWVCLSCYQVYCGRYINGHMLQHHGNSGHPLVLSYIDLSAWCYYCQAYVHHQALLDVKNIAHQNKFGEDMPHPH
In words: Inhibition of N-terminal GST tagged human recombinant HDAC6 (1 to 1215 residues) expressed in Sf9 insect cells using Z-Lys(Ac)-AMC as fluorogenic substrate preincubated for 2 hrs followed by substrate addition and measured after 90 mins by microplate reader analysis.

Structures are written as SMILES. Activity calls are given as the source filed them. The calls are words filed in the database; no cut-off is given here.

Broadly, the inhibition is the percentage by which the read-out fell short of the control. Broadly, the IC50 is the concentration at which inhibition is half-maximal.

Histone deacetylase 1 (Homo sapiens), sequence (Q13547 whole entry, the tested form may be a part): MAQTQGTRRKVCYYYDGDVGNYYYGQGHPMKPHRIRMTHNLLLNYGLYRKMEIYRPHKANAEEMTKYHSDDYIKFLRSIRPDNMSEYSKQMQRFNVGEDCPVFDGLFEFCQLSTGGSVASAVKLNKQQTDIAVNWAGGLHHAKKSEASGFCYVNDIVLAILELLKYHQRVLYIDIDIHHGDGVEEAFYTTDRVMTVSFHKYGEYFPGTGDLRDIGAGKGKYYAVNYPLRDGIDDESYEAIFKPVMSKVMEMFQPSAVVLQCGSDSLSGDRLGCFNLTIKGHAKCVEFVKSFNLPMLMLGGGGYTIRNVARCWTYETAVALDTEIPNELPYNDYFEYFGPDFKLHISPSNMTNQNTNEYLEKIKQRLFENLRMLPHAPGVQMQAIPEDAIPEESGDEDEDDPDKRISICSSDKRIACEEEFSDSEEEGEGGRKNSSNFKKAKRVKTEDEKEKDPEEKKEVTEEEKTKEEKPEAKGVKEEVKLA

Regarding `FC(F)(F)c1nnc(-c2cnc(NCc3ccccc3)nc2)o1`, the inhibition in assay [1] is under 15%. Moreover, the inhibition result in assay [2] is “Active”. In addition, the IC50 in assay [3] worked out at 0.601 µM.
Turning to `FC(F)c1nnc(-c2cnc(NCc3ccccc3)nc2)o1`, the inhibition in assay [1] is under 15%. Also, the inhibition entry in assay [2] was “Active”. In addition, the IC50 in assay [3] turned out to be 0.129 µM.

Values taken from ChEMBL document CHEMBL5365542, “Difluoromethyl-1,3,4-oxadiazoles Are Selective, Mechanism-Based, and Essentially Irreversible Inhibitors of Histone Deacetylase 6” (J Med Chem, 2023).
